Assay results as given in publication PMC4277818 (Molecular imaging and biology : MIB : the official …, 2012).

System: TRAP5b
Assay: Serum TRAP5b solid-phase immunoassay
Type: in vivo, C57BL/6 mice
Conditions: 0.3 mg/kg RANKL twice a day for 10 days; PET/CT imaging study, n=4
Outline: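 Male C57BL/6 mice (~23 g) got RANKL s.c. in the nape in 50 μL saline, twice a day for 10 days, under brief isoflurane; controls got vehicle. Blood was taken by submandibular venous puncture before biodistribution or at sacrifice. Serum was spun at 10,000 rpm for 5 min at 4°C and stored at −20°C. Osteoclastic TRAP5b was measured by solid-phase immunoassay. P<0.05 was significant.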

B1: RANKL: receptor activator of nuclear factor κB ligand, cytokine stimulating osteoclastogenesis; provided by Amgen (protein, UniProt O14788 140-317, looked up)
Tumor necrosis factor ligand …: IRAEKAMVDGSWLDLAKRSKLEAQPFAHLTINATDIPSGSHKVSLSSWYHDRGWAKISNMTFSNGKLIVNQDGFYYLYANICFRHHETSGDLATEYLQLMVYVTKTSIKIPSSHTLMKGGSTKYWSGNSEFHFYSINVGGFFKLRSGEEISIEVSNPSLLDPDQDATYFGAFKVRDID
  increase of serum TRAP5b, RANKL-treated vs control cohort: 1.6 fold
